Data on eleven molecules can be found in ChEMBL document CHEMBL3259606, “Discovery of novel inhibitors targeting the macrophage migration inhibitory factor via structure-based virtual screening and bioassays” (J Med Chem, 2014).

The structures appear in SMILES notation. Activity calls are given as the source filed them. No cut-off for these calls is given here.

Test [1] addresses T1, Macrophage migration inhibitory factor (Homo sapiens, UniProt P14174).
T1 sequence (P14174 whole entry): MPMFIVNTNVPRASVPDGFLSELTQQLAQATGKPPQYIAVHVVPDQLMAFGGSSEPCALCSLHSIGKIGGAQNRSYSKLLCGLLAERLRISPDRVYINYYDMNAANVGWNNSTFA
Description: (§1) Inhibition of recombinant human MIF tautomerase activity expressed in Escherichia coli using L-dopachrome methyl ester as substrate incubated for 30 mins prior to substrate addition measured for 3 mins.

Another test has as its system RAW264.7. Put plainly: Antiinflammatory activity in mouse RAW264.7 cells assessed as inhibition of LPS-induced nitrite production at 40 uM after 24 hrs by Griess assay. The class given is functional, cell-based. In short, it runs like this: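 RAW 264.7 macrophages (DMEM, 5% heat-inactivated FBS, 37 °C, 5% CO2) incubated 24 h with 0.1 μg/mL LPS with or without compound; nitrite in supernatant by Griess reagent. Mean ± SD, n = 3, representative of three independent experiments.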

Test [2] has as its target T2, Macrophage migration inhibitory factor (Homo sapiens) (UniProt P14174).
T2 sequence (whole entry): T1 sequence (P14174 whole entry)
Described as §1.

The target of test [3] is T2, Macrophage migration inhibitory factor (Homo sapiens). Put plainly: Inhibition of recombinant MIF (unknown origin)-mediated glucocorticoid overriding activity in LPS-stimulated mouse RAW264.7 cells assessed as inhibition of dexamethasone-induced intracellular TNF-alpha production at 20 uM preincubated for 30 mins followed by LPS challenge measured at 4 hrs by ELISA relative to control. It is filed as cell-based. In short, it runs like this:
(§2)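 RAW 264.7 cells, 5 × 10^4/well in triplicate, pretreated 30 min with dexamethasone (0.1 μM) plus recombinant MIF (0.2 μM) with or without compound, then stimulated with LPS (0.1 μg/mL). TNF-α in supernatant by sandwich ELISA at 4 h; NO in supernatant by Griess reagent at 16 h. Mean ± SD, n = 3, three independent experiments.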
(In an ELISA, binding on a coated surface is turned into a signal by an enzyme label.)

For test [4] the target is unchanged. Put plainly: Inhibition of recombinant MIF (unknown origin)-induced ERK1/2 phosphorylation in mouse RAW264.7 cells at 20 uM preincubated for 30 mins followed by protein addition measured after 20 mins by Western blot analysis relative to control. It is filed as cell-based. In short, it runs like this:
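RAW 264.7 cells given compound 30 min before MIF (0.1 μg/mL). Lysates taken 20 min after stimulation, separated on 12% SDS-PAGE and immunoblotted for phospho-ERK1/2 and total ERK1/2 (loading control), ECL detection. Densitometry expressed as % of MIF-alone band intensity.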

Test [5] shares this target. Description: Inhibition of recombinant MIF (unknown origin)-mediated glucocorticoid overriding activity in LPS-stimulated mouse RAW264.7 cells assessed as inhibition of dexamethasone-induced intracellular nitric oxide production at 20 uM preincubated for 30 mins followed by LPS challenge measured at 16 hrs by Griess assay relative to control. The class given is cell-based. In short, it runs like this: as §2
(Griess reagent forms a coloured azo dye with nitrite.)

For test [6] the target is unchanged. Description: Inhibition of recombinant MIF (unknown origin)-induced mouse RAW264.7 cell chemotactic migration at 20 uM preincubated for 30 mins followed by macrophage addition measured every 15 mins for 4 hrs relative to control. The essentials:
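Recombinant MIF with or without compound placed in the lower chamber of a CIM-16 plate 30 min before RAW 264.7 cells (20,000/well, serum-free medium) added to the upper chamber. Impedance-based migration on xCELLigence RTCA-DP read every 15 min for 4 h. Heat-inactivated MIF as negative control; % of MIF-alone migration; mean ± SD, n = 3.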

Take `COc1cc(-c2nc3sc4c(c3c(=O)[nH]2)CCCC4)cc(Br)c1OCC(=O)O`: the IC50 (usually the concentration that inhibits the measured activity by half) in test [1] was found to be 22.6 µM.
For `O=C(O)CCC(=O)Nc1nc(-c2cc3ccccc3oc2=O)cs1`, in test [1], the IC50 was determined as 102 µM.
Same read-out and setting: the result for `O=C(O)C[C@@H](Cc1ccccc1)c1ccco1` reads 85.6 µM; that for `COc1ccc2c3c(c(=O)oc2c1OCC(=O)O)CCCC3`, 25.8 µM.
Take `COc1ccc(C(=O)O)cc1NC(=S)NC(=O)c1cc2ccccc2o1`: in the test on RAW264.7, the inhibition (as a rule, the change of the read-out against control, counted positive when it falls) was “Active”. Further, the inhibition entry was “Dose-dependent effect” in test [2], 131% in test [3], 59% in test [4] and 131% in test [5].
On to `O=C(Nc1ccccc1C(=O)O)c1cc(S(=O)(=O)Nc2ccc(F)cc2)ccc1Cl`, for which, in test [1], the IC50 turned out to be 74.5 µM.
For the molecule `O=C(O)c1cccc(NC(=S)NC(=O)c2ccc(-c3ccccc3)cc2)c1`, in the test with RAW264.7, the inhibition entry is “Active”. Moreover, the figures for the inhibition entry in test [2], in test [4] and in test [6] were “Dose-dependent effect”, 43% and 52%, respectively.
As to `COC(=O)C[C@H]1CC(c2ccc(O)cc2)=NO1`, the inhibition entry in test [2] is “Dose-dependent effect”; in test [3], 128%; in test [5] it was 128%. In addition, in test [4], the inhibition entry is “Active”. The fold change (FC) in test [6] amounted to 2.2.
On to `Cc1c(CCC(=O)O)c(=O)oc2cc(OCc3ccccc3Br)ccc12`, for which the IC50 in test [1] was determined as 23.1 µM.
On the same count and under the same terms, the result for `COc1ccc(-c2cc(C)nc(SCc3cccc(C(=O)O)c3)n2)cc1` reads 45.5 µM.
For the molecule `COc1cc(-c2nc3ccccc3s2)cc(Br)c1OCC(=O)O`, the inhibition entry in the test on RAW264.7 is “Active”. The inhibition result was “Dose-dependent effect” in test [2], 55% in test [4] and 83% in test [6].
